Assay results taken from paper PMC4784694 (Molecular cancer therapeutics, 2015).

Key:
breast cancer cells = settings: Supplemental Figure 3B; others and own data
MDA-MB-231 tumors [1] = experiment: Eribulin dose ranging in mice bearing MDA-MB-231 tumors; assay type: in vivo
Procedure, shortened: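 Female NSG mice, 6–8 weeks old, were inoculated with 5×10⁵ MDA-MB-231 cells in Matrigel into the #9 mammary fat pad to form orthotopic tumours. Eribulin was diluted in saline and given i.v. once a week, at 0.1 mg/kg for primary fat-pad therapy. Vehicle controls received saline. Weight change is reported as mean and range.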

MDA-MB-231 tumors [2] = assay type: in vivo, NSG mice; settings: eribulin 0.1 mg/kg i.v.; POL5551 20 mg/kg s.c. b.i.d.; Figure 5A–C

SMILES	SDF-1 mediated migration of breast cancer cells (breast cancer cells)	Primary breast tumor reduction (MDA-MB-231 tumors [1]; eribulin 0.1 mg/kg single-agent, Supplemental Figure 5F) [%]	Mice survival (MDA-MB-231 tumors [1]; eribulin dose ranging, Supplemental Figure 5D)	Treatment associated weight loss (MDA-MB-231 tumors [1]; high dose of eribulin (>0.5 mg/kg), Supplemental Figure 5E)	Primary MFP tumor growth (MDA-MB-231 tumors [2])
c1cc(CN2CCCNCCNCCCNCC2)ccc1CN1CCCNCCNCCCNCC1 [AMD3100]	can block SDF-1 mediated migration of breast cancer cells				
C=C1C[C@@H]2CC[C@@]34C[C@H]5O[C@H]6[C@@H](O3)[C@H]3O[C@H](CC[C@@H]3O[C@H]6[C@H]5O4)CC(=O)C[C@@H]3[C@@H](OC)[C@@H](C[C@H](O)CN)O[C@H]3C[C@H]3O[C@@H](CC[C@@H]1O2)C[C@@H](C)C3=C [eribulin, Eribulin]		50	prolonged mice survival in a dose-dependent manner	greater treatment associated weight loss	decreased primary tumor growth rate
